Assays:
[1] = Lethal dose after administration in mouse; format: toxicity, organism-based; conditions: in vivo, read-out: ALD50
[2] = Lethal dose after intraperitoneal administration in mouse; format: toxicity, organism-based; conditions: in vivo, ip, read-out: ALD50
[3] = molecular target: T1, Adrenergic receptor alpha-2 (Rattus norvegicus, UniProt P22086+P19328+P22909); test: Binding affinity against alpha-2 adrenergic receptor was measured using radioligand ([3H]clonidine) binding assay; format: protein assay
T1 sequence (P22086 whole entry): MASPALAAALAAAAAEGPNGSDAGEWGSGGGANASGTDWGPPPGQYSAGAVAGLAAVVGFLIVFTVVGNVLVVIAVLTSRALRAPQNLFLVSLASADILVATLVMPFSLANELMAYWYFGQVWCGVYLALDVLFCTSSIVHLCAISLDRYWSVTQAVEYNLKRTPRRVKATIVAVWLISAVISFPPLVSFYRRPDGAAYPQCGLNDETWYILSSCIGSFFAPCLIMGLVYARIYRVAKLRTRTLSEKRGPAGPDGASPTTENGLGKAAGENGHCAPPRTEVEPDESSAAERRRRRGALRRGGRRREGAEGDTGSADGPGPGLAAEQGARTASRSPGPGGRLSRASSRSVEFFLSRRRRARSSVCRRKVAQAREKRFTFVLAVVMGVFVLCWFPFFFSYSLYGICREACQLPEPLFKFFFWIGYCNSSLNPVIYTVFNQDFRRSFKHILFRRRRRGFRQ
T1 sequence (P19328 whole entry): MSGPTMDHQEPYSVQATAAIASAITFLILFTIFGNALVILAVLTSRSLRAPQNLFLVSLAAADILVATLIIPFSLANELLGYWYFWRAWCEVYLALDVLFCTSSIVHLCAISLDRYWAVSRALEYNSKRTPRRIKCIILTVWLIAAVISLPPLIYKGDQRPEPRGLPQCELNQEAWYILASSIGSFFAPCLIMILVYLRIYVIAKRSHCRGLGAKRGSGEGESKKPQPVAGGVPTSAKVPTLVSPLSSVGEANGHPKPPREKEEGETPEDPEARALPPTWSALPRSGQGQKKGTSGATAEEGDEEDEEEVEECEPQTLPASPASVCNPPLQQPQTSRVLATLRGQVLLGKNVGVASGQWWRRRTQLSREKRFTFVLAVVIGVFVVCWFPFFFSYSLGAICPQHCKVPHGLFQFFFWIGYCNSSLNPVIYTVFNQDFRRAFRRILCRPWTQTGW
T1 sequence (P22909 whole entry): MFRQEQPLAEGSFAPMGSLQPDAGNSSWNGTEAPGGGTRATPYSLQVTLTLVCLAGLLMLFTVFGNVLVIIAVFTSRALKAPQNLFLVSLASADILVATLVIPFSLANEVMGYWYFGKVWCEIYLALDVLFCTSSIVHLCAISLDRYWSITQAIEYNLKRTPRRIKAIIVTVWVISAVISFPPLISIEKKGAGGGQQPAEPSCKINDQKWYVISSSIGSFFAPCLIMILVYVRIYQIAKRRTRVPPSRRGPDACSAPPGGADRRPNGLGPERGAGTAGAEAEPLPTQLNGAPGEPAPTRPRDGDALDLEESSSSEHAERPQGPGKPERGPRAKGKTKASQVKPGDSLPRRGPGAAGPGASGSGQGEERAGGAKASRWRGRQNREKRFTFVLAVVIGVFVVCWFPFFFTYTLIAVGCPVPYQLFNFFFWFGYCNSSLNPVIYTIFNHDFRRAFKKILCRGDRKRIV

[4] = Binding affinity against desipramine receptor was measured using radioligand ([3H]desipramine) binding assay; design: species or system Rattus norvegicus
Dopamine receptor = test: Compound was tested for its effect on dopamine saturation analysis; format: protein assay
D(2) dopamine receptor = D(2) dopamine receptor (Rattus norvegicus, UniProt P61169); test: In vitro affinity for rat striatal Dopamine receptor D2 labeled with [3H]spiperone
Chain of D(2) dopamine receptor (P61169 whole entry): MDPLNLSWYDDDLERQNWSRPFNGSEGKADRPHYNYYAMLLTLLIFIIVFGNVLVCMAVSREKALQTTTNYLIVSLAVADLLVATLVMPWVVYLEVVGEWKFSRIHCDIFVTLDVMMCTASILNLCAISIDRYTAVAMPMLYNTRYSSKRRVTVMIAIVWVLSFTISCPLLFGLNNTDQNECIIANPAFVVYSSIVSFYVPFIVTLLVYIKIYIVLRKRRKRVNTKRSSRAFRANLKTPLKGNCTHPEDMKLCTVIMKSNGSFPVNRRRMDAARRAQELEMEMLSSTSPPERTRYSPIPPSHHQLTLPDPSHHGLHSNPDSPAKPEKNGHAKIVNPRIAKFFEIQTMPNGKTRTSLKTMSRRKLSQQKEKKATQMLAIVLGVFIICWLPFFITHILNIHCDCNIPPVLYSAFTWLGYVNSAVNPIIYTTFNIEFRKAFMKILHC

[5] = molecular target: GABA-A receptor; anion channel; test: Inhibition of [3H]muscimol binding to Gamma-aminobutyric acid (GABA-A) receptor; format: protein-complex assay, Rattus norvegicus
[6] = Binding affinity against glycine receptor was measured using radioligand ([3H]strychnine) binding assay
[7] = Binding affinity against imipramine receptor was measured using radioligand ([3H]-imipramine) binding assay; design: species or system Rattus norvegicus
[8] = Binding affinity against histamine receptor was measured using radioligand ([3H]-pyrilamine) binding assay
Mus musculus [9] = species on record: Mus musculus; test: Compound was tested for inhibition of norepinephrine lethality in mouse; format: functional
Summary of the method: (§1)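 Groups of 10 nonfasted male mice dosed orally with test compound (initial 100 mg/kg) or vehicle (distilled H2O or 0.5% methocel). Active compounds retested at lower doses, 10 mice/dose, for dose response. ED50 by Berkson's method.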

Mus musculus [10] = species on record: Mus musculus; test: Compound was tested for inhibition of physostigmine lethality in mouse.; format: functional
Summary of the method: as §1, with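 “methocel). At 30 min, physostigmine given ip at 1.25 mg/kg, and lethality followed for up to 1 h.” for “methocel).”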

[11] = Binding affinity against Muscarinic acetylcholine receptor was measured using radioligand ([3H]QNB) binding assay
Rattus norvegicus [12] = species on record: Rattus norvegicus; test: Compound was tested for inhibition of hexobarbatial potentiation in rat.; format: functional
Summary of the method: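 Hexobarbital sodium (40 mg/kg, ip) was given to nonfasted male rats 15, 30, 60 or 120 min after test drug, or 15 min after vehicle (distilled H2O or 0.5% methocel). Loss of righting reflex of 1-min duration was scored over about 10–15 min. Dose response at peak-effect time used 10 rats/dose; ED50 and fiducial limits by Berkson.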

Rattus norvegicus [13] = species on record: Rattus norvegicus; test: Compound was tested for inhibition of spontaneous motor activity in rat.; format: functional
Rattus norvegicus [14] = species on record: Rattus norvegicus; test: Compound was tested for its ability to induce catalepsy in rats.; format: functional
Summary of the method: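 Catalepsy was induced in rats with orally dosed compound as a predictor of extrapyramidal liability. ED50 (mg/kg, po) with fiducial limits by Berkson's method.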

Rattus norvegicus [15] = species on record: Rattus norvegicus; test: Compound was tested for inhibition of conditioned avoidance response (CAR ); format: functional
Summary of the method: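 Rats trained to avoid an electric shock, test compound given orally, and block of the conditioned avoidance response scored. ED50 (mg/kg, po) with fiducial limits by the method of Berkson.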

Rattus norvegicus [16] = species on record: Rattus norvegicus; test: Compound was tested for inhibition of ethanol potentiation in rat.; format: functional
Summary of the method: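 Nonfasted male rats received test drug or vehicle (distilled H2O or 0.5% methocel). EtOH (10 mL of 20% solution/kg, ip) followed at 15, 30, 60 or 120 min post-drug; the vehicle group got it at 15 min. Rats were watched about 10–15 min for loss of righting reflex lasting 1 min. Dose response at peak time used 10/dose; ED50 by Berkson.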

## Cl.O=C1CC2(CCCC2)CC(=O)N1CCCCN1CCN(c2nsc3ccccc23)CC1 [TIOSPIRONE HYDROCHLORIDE]
[1]
  LD50: 1850 mg/kg
[2]
  LD50: 1530 mg/kg
[3]
  IC50: > 1 µM
[4]
  IC50: > 1 µM
Dopamine receptor
  Kd: 0.0003337 µM
D(2) dopamine receptor
  IC50: 0.008 µM
[5]
  IC50: > 1 µM
[6]
  IC50: > 1 µM
[7]
  IC50: > 1 µM
[8]
  IC50: 0.142 µM
Mus musculus [9]
  ED50: 12.5 mg/kg
Mus musculus [10]
  ED50: 294 mg/kg
[11]
  IC50: > 1 µM
Rattus norvegicus [12]
  ED50: 6.7 mg/kg
Rattus norvegicus [13]
  ED50: 8.4 mg/kg
Rattus norvegicus [14]
  ED50: 84.4 mg/kg
Rattus norvegicus [15]
  ED50: 10.5 mg/kg
Rattus norvegicus [16]
  ED50: 9.3 mg/kg

Reference: ChEMBL document CHEMBL1123413, “Synthesis and biological evaluation of 1-(1,2-benzisothiazol-3-yl)- and (1,2-benzisoxazol-3-yl)piperazine derivatives as potential antipsychotic agents” (J Med Chem, 1986)
